# Most compounds without a hit are left out; they make up all but 2.8% or so of the library.
# pPAFAH inh: inhibitors of human plasma PAF acetylhydrolase (pPAFAH); Q13093; recombinant pPAFAH, FP-rhodamine probe fluorescence polarization; inhibition, % at 3.39 µM; 330,000 tested, 1.5% active; AID 463082;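 active = inhibition above the mean inhibition across the screen plus 3 SD, cut at about 25% in these data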;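 note: inhibitors block binding of the rhodamine activity-based probe so polarization drops; 0% = enzyme with DMSO and 100% = wells lacking pPAFAH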
# mABHD4 FP: inhibits mouse alpha/beta hydrolase domain 4 | Q8VD66 | inhibition, % at 8.92 µM | 370,000 tested, 0.54% active | AID 720543 | purified mABHD4, FP-Rh probe fluorescence polarization;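 active = inhibition exceeding the mean over every tested compound plus 3 SD, cut at about 30% in these data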;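 note: 0% = plate median of compound wells and 100% = S159A mutant with DMSO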
#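 Test system: mABHD4 protein | Buffer or medium: HEPES pH 7.0 buffer, 150 mM NaCl, 0.01% Pluronic F-127 | Probe or stimulus: FP-Rh fluorescent activity-based probe, added after compound pre-incubation | Timing: Pre-incubation 45 min, probe exposure 60 min, at 25 °C | Technique: Fluorescence polarization, excitation 525 nm, emission 598 nm, BODIPY TMR filters | Repeats: Single well per compound (singlicate)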
# PAFAH1B3 FP inh: blocks human PAF acetylhydrolase 1B catalytic subunit 3; inhibition, % at 3.39 µM; Q15102; 340,000 tested, 0.28% active; AID 492972; recombinant PAFAH1B3, FP-rhodamine probe, fluorescence polarization;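 active = inhibition above the screen-wide average of all tested compounds plus 3 SD, cut at about 25% in these data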;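 note: 0% = enzyme with DMSO only and 100% = wells lacking PAFAH1B3 protein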
# Target sequence (Q15102 whole entry, looked up): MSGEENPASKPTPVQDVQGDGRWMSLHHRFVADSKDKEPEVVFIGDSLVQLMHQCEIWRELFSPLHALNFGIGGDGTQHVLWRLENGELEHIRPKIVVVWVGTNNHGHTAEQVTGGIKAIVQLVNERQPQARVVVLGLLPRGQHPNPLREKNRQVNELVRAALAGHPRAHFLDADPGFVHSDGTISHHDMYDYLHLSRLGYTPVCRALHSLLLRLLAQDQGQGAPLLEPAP
# PAFAH2 FP inh: PAFAH2 (human) inhibition; Q99487; inhibition, % at 3.39 µM; 340,000 tested, 0.99% active; recombinant PAFAH2, FP-rhodamine activity probe, fluorescence polarization;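 active = inhibition above the mean over all tested compounds plus 3 SD, cut at about 30% in these data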;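 note: inhibitors block probe labeling of enzyme so polarization drops; 0% = enzyme with DMSO and 100% = wells lacking PAFAH2 protein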
# HTRA1 inhibitor: inhibitors of human serine peptidase HTRA1; recombinant HTRA1, FP-rhodamine activity-based probe, fluorescence polarization; Q92743; 340,000 tested, 0.5% active; inhibition, % at 5.96 µM; in the data active = inhibition above about 36%;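 note: 0% = enzyme with DMSO and 100% = wells lacking enzyme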
# PAFAH1B2 FP inh: inhibitors of human PAFAH1B2; P68402; recombinant PAFAH1B2, FP-rhodamine activity probe, fluorescence polarization; inhibition, % at 3.39 µM; 340,000 tested, 1.2% active;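 active = inhibition above the mean of all tested compounds plus 3 SD, cut at about 24% in these data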;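 note: 0% = enzyme with DMSO and 100% = wells lacking PAFAH1B2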
# Target sequence (P68402 whole entry, looked up): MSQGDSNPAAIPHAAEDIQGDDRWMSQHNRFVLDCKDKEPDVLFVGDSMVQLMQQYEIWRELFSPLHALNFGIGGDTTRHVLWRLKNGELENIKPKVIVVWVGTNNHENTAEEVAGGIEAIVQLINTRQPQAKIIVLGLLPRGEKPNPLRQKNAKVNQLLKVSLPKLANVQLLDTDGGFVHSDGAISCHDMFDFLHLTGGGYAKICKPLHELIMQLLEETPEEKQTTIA
# HTRA1 conf: confirmation of human HTRA1 inhibitors; AID 540248; shares compounds with HTRA1 inhibitor; 1,600 tested, 66% active; recombinant HTRA1, FP-rhodamine activity-based probe, fluorescence polarization; inhibition, % at 5.96 µM;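 active = mean inhibition over three repeats above a set limit taken from the earlier primary screen, cut at about 37% in these data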;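 note: 0% = HTRA1 with DMSO and 100% = wells lacking HTRA1; inhibitors block probe binding so polarization drops and inhibition rises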
# ABHD4 confirm: ABHD4 (mouse) inhibition, FP confirmation. shares compounds with mABHD4 FP. purified mABHD4, FP-Rh probe fluorescence polarization. inhibition, % at 8.92 µM. 1,800 tested, 55% active;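 active = mean inhibition across replicates above the hit cutoff set in the primary screen, cut at about 30% in these data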;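 note: 0% = wild-type ABHD4 with DMSO and 100% = catalytically dead S159A mutant with DMSO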
# * marks the source's active call; other numbers are inactive results; · = no result shown; + = active, no number.
SMILES,pPAFAH inh,mABHD4 FP,PAFAH1B3 FP inh,PAFAH2 FP inh,HTRA1 inhibitor,PAFAH1B2 FP inh,HTRA1 conf,others
Oc1ccc(NCc2ccc(OCc3ccccc3)cc2)cc1,·,53*,-1,-1,47*,8,6,ABHD4 confirm=19
Fc1cccc(Cl)c1C1Nc2cccc3cccc(c23)N1,13,57*,18,17,50*,-1,19,ABHD4 confirm=48*
CC(=O)NC(c1ccccc1)c1cc(Cl)c2cccnc2c1O (stereo unspecified),24,13,6,2,70*,2,72*,
CC(=O)c1c(C(C)=O)c(C)n(-c2ccc(C(=O)O)cc2)c1C,-1,1,5,-5,-7,2,·,
C[C@@H]1ON(C)[C@H]2C[C@H]3c4cc(-c5cccc(Cl)c5)ccc4CCN3C[C@@H]12,·,3,·,·,·,·,·,
O=C(CSc1nnc(-c2ccccc2)c(-c2ccccc2)n1)NCc1ccco1,2,3,1,-8,-2,9,·,
CN(Cc1ccco1)S(=O)(=O)c1ccc2c(c1)CCN2C(=O)CC(C)(C)C,·,1,·,·,·,·,·,
O=C(COC(=O)c1ccccc1C(=O)c1ccc(Cl)cc1)NCC1CCCO1 (stereo unspecified),-2,1,7,9,3,2,·,
Cn1c(=O)c(NCCc2ccccc2)c2c3c(cccc31)C(=O)c1ccccc1-2,142*,198*,165*,168*,146*,147*,149*,ABHD4 confirm=+
CC(=O)N1C[C@H]2CON(C)[C@H]2C[C@H]1c1ccccc1-c1ccccc1,·,-3,·,·,·,·,·,
Nc1ccc(C(=O)O)cc1[N+](=O)[O-],-2,8,9,3,1,3,·,
O=[N+]([O-])c1cc(Br)c(O)c(C=Nc2ccc(N3CCOCC3)cc2)c1,34*,45*,0,-1,40*,5,1,ABHD4 confirm=7
O=C(N/N=C/c1cc2c3c(c1O)CCCN3CCC2)c1ccccc1O,·,44*,18,15,51*,12,58*,ABHD4 confirm=22
O=[N+]([O-])c1cc(/C=N\Nc2ccccn2)ccc1Cl,-1,9,7,3,6,4,·,
CCOC(=O)[C@]12CCCCC/C=C\1N(CCc1ccc(Cl)cc1)C(=O)[C@H]2CC(=O)N1CCC(c2ccccc2)CC1,·,-5,·,·,·,·,·,
CC1(C)CC(=O)C(C=Nc2ccc(C(=O)c3ccccc3)cc2N=CC2=C(O)CC(C)(C)CC2=O)=C(O)C1,9,30*,-10,-5,41*,6,15,ABHD4 confirm=8
CCCC(=O)NC(c1ccccc1Cl)c1ccc2cccnc2c1O (stereo unspecified),12,7,5,0,38*,4,40*,
Cc1cc(NC(c2ccc(Cl)cc2)c2ccc3cccnc3c2O)no1 (stereo unspecified),6,17,5,8,48*,1,51*,
C[C@H]1COC(=O)[C@H](Cc2ccc(F)cc2)C/C=C\C[C@@H](CC(=O)NCCO)C(=O)N1,3,3,14,3,8,12,·,
Cc1ccc(/C=[N+](\[O-])c2ccc(N(C)C)cc2)c2nsnc12,·,30*,15,1,38*,4,20,ABHD4 confirm=-8
Fc1c(-c2ccc3ncnc(NCc4cccs4)c3c2)ccc2c1OCO2,·,-41,·,·,·,·,·,
CC(C)N=c1cc2n(-c3ccc(Cl)cc3)c3ccccc3nc-2cc1Nc1ccc(Cl)cc1,17,61*,10,2,70*,-2,51*,ABHD4 confirm=78*
CC(COc1ccccc1C#N)CN1CCC(C(O)(c2ccccc2)c2ccccc2)CC1 (stereo unspecified),·,8,·,·,·,·,·,
COc1ccc(NC(=O)N(C)[C@H]2C[C@H]3c4[nH]c5c(-c6cccc(C)c6)cccc5c4CCN3C(=O)[C@H]2[C@H](C)O)cc1,·,-4,·,·,·,·,·,
Clc1cccc(Cl)c1C1Nc2cccc3cccc(c23)N1,24,72*,14,18,70*,2,26,ABHD4 confirm=48*
CN(C)c1cccc(/C=C2\CC3(OC(=O)c4cccc(F)c4)CCCN2C3)c1 (stereo unspecified),·,6,·,·,·,·,·,
CCCc1cc(=O)[nH]c(SCC(=O)N2CCc3ccccc3C2)n1,-1,2,-2,-2,6,4,·,
CCOC(=O)CC[C@@]1(C(=O)OCC)C[C@@H](CC(=O)N2CCSCC2)C(=O)N2CCCC=C21,·,4,·,·,·,·,·,
